Laboratory results published in ChEMBL document CHEMBL4257576, “4-Iminooxazolidin-2-one as a Bioisostere of the Cyanohydrin Moiety: Inhibitors of Enterovirus 71 3C Protease” (J Med Chem, 2018).
pEC50, pKi: −log10 of the molar value. The source made the active and inactive calls. No cut-off for these calls is given here.

Key:
[1] = Half life in human plasma by HPLC analysis; format: ADME, cell-free
Summary of the method: (§1)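 Compound was incubated in human or mouse plasma and its remaining level followed over time to obtain t1/2. Each point is n = 3 with standard deviation bars.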

[2] = Half life in ICR (CD-1) mouse plasma by HPLC analysis; format: ADME, cell-free; summary of the method: as §1
[3] = Half life in human liver microsomes at 1 mg/ml in presence of NADPH regenerating system by HPLC analysis; format: ADME, microsome
Summary of the method: (§2)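 Human and mouse liver microsomes at 1.0 mg/mL. Compound disappearance was tracked over time to give half-life and intrinsic clearance (Clint, µL/min/mg). Data are the mean of triplicates with SD (n = 3).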

[4] = Half life in mouse liver microsomes at 1 mg/ml in presence of NADPH regenerating system by HPLC analysis; format: ADME, microsome; summary of the method: as §2
[5] = Intrinsic clearance in human liver microsomes at 1 mg/ml in presence of NADPH regenerating system by HPLC analysis; format: ADME, microsome; details: read-out: CLH; summary of the method: as §2
[6] = Intrinsic clearance in mouse liver microsomes at 1 mg/ml in presence of NADPH regenerating system by HPLC analysis; format: ADME, microsome; details: read-out: CLH; summary of the method: as §2
Genome polyprotein = Genome polyprotein (Enterovirus A71, UniProt A0A1D8D5K2); test: Inhibition of EV71 3C protease expressed in Escherichia coli BL21(DE3) using NMA-IEALFQGPPK(DNP)FR as substrate preincubated for 0.5 hrs followed by substrate addition by fluorescence assay
Chain of Genome polyprotein (A0A1D8D5K2 whole entry): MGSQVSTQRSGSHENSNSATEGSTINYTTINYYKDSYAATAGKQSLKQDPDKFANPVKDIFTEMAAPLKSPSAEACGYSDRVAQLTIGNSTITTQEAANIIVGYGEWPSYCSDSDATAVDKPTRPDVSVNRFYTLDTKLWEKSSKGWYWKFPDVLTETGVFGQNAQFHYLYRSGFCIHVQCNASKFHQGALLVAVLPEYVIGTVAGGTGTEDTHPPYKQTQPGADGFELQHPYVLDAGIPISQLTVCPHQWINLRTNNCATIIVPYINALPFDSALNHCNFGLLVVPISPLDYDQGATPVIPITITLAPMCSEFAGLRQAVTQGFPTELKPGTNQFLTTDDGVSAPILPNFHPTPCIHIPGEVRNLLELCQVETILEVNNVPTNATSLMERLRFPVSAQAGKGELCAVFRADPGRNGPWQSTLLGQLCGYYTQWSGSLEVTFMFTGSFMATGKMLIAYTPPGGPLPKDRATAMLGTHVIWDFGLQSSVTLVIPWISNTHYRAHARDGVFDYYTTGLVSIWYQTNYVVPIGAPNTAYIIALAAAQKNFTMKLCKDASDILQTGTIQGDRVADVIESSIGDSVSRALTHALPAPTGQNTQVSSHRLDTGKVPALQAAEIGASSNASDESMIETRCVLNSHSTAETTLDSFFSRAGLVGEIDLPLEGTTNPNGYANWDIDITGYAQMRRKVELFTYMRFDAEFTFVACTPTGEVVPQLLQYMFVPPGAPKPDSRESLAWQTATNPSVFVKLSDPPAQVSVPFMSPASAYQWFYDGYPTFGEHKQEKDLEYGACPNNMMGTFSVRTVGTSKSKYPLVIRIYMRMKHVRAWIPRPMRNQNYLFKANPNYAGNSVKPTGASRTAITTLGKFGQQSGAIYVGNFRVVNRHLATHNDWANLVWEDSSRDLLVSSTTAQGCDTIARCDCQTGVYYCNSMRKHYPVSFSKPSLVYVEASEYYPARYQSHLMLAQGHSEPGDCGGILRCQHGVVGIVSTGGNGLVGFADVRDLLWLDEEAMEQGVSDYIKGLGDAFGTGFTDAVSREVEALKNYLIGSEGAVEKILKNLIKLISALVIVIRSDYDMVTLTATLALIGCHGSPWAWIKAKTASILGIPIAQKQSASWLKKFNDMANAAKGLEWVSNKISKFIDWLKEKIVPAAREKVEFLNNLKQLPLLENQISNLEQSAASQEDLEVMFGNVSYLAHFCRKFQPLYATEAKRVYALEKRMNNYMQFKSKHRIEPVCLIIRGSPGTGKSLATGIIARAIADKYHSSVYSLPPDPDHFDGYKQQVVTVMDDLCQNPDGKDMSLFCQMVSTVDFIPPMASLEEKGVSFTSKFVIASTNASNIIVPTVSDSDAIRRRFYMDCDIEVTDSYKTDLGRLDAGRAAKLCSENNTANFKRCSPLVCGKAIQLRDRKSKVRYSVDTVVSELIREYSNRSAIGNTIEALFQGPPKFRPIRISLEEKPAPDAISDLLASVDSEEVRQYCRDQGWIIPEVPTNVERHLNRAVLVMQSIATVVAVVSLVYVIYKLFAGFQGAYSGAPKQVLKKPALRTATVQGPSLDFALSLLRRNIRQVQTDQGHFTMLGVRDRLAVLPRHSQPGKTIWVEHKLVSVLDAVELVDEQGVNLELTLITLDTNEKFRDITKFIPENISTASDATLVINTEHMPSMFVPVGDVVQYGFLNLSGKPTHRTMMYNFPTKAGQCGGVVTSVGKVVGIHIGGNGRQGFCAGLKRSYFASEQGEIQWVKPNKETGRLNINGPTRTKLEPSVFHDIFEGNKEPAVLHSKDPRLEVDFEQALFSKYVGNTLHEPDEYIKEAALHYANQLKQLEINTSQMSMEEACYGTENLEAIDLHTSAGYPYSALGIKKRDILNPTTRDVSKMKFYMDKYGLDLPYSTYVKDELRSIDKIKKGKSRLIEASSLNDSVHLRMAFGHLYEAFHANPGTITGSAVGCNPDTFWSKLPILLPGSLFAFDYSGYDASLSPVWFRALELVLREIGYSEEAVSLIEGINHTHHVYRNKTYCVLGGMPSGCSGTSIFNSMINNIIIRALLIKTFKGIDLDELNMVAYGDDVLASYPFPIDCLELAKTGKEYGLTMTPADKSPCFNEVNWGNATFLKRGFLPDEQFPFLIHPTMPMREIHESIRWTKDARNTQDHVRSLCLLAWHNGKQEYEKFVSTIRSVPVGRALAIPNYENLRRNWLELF
Summary of the method: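 Values reported as Ki (µM), each the mean of three independent experiments with SEM (n=3).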

Enterovirus A71 = test: Antiviral activity against Enterovirus A71 infected in human RD cells receiving pEV71-Luc subgenomic replicon stocks from HEK-293T cells; format: functional, organism-based; details: Enterovirus A
Summary of the method: (§3)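 Values (EC50, CC50) are the average of three independent experiments, with SEM (n = 3).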

[7] = Cytotoxicity in human RD cells assessed as reduction in cell viability incubated for 24 hrs by WST1 assay; format: cell-based; summary of the method: as §3
[8] = molecular target: Genome polyprotein (Enterovirus A71) (UniProt A0A1D8D5K2); test: Covalent binding affinity to EV71 3C protease expressed in Escherichia coli BL21(DE3) at 2 mg/ml incubated for 2 to 3 hrs and measured after trypsin digestion by LC-MS/MS analysis
Chain of Genome polyprotein (Enterovirus A71) (A0A1D8D5K2 as listed by the source): as the sequence (A0A1D8D5K2 whole entry) above

[9] = Drug metabolism in PBS buffer at pH 7.4; format: physicochemical
[10] = Drug metabolism in ICR (CD-1) mouse plasma by UPLC/Q-TOF-MS analysis; format: ADME, cell-free
Summary of the method: (§4)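 Compound was incubated with mouse plasma for 60 min. LC/MS followed loss of the parent peak and appearance of a product peak by retention time, and the product was characterized by tandem MS.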

[11] = Retention time of compound in ICR (CD-1) mouse plasma by UPLC/Q-TOF-MS analysis; format: ADME, cell-free; summary of the method: as §4

Row | Compound | pKi (Genome polyprotein) | pEC50 (Enterovirus A71) | CC50 at 24 h [7] | also measured
1 | Cc1cc(C(=O)N[C@@H](Cc2ccc(F)cc2)C(=O)N[C@@H](C[C@@H]2CCCNC2=O)[C@@H](O)C#N)no1 | 8.40 | 7.06 | > 100000 nM | half-life [1]: 11 min; half-life [2]: 7 min; half-life [3]: 8 min; half-life [4]: 6 min; microsomal CLint [5]: 87 µL/min/mg; microsomal CLint [6]: 116 µL/min/mg; Activity [8]: inactive
2 | Cc1cc(C(=O)N[C@@H](Cc2ccc(F)cc2)C(=O)N[C@@H](C[C@@H]2CCCNC2=O)[C@H]2OC(=O)N(C)C2=N)no1 | 6.55 | 5.40 | > 100000 nM | 
3 | CCCCNC(=O)O[C@@H](C#N)[C@H](C[C@@H]1CCCNC1=O)NC(=O)[C@H](Cc1ccc(F)cc1)NC(=O)c1cc(C)on1 | 6.35 | 6.16 | > 100000 nM | 
4 | CCCN1C(=N)[C@H]([C@H](C[C@@H]2CCCNC2=O)NC(=O)[C@H](Cc2ccc(F)cc2)NC(=O)c2cc(C)on2)OC1=O | 5.59 | 4.90 | > 100000 nM | 
5 | CCCCN1C(=N)[C@@H]([C@H](C[C@@H]2CCCNC2=O)NC(=O)[C@H](Cc2ccc(F)cc2)NC(=O)c2cc(C)on2)OC1=O | 5.60 | 4.90 | > 100000 nM | 
6 | Cc1cc(C(=O)N[C@@H](Cc2ccc(F)cc2)C(=O)N[C@@H](C[C@@H]2CCCNC2=O)[C@H](C#N)OC(=O)Nc2ccccc2)no1 |  | 4.88 | > 100000 nM | 
7 | Cc1cc(C(=O)N[C@@H](Cc2ccc(F)cc2)C(=O)N[C@@H](C[C@@H]2CCCNC2=O)[C@H](C#N)OC(=O)N2CCOCC2)no1 |  | < 4.00 | > 100000 nM | half-life [2]: > 120 min; Drug metabolism [9]: Metabolite_Notdetected
8 | CCNC(=O)O[C@@H](C#N)[C@H](C[C@@H]1CCCNC1=O)NC(=O)[C@H](Cc1ccc(F)cc1)NC(=O)c1cc(C)on1 | 7.29 | 6.12 | > 100000 nM | 
9 | Cc1cc(C(=O)N[C@@H](Cc2ccc(F)cc2)C(=O)N[C@@H](C[C@@H]2CCCNC2=O)[C@H](C#N)OC(=O)C(C)C)no1 | 6.62 | 5.58 | > 100000 nM | 
10 | CNC(=O)O[C@@H](C#N)[C@H](C[C@@H]1CCCNC1=O)NC(=O)[C@H](Cc1ccc(F)cc1)NC(=O)c1cc(C)on1 | 7.15 | 6.21 | > 100000 nM | 
11 | CC(=O)O[C@@H](C#N)[C@H](C[C@@H]1CCCNC1=O)NC(=O)[C@H](Cc1ccc(F)cc1)NC(=O)c1cc(C)on1 | 7.19 | 7.17 | > 100000 nM | half-life [1]: 50 min; half-life [2]: 42 min; half-life [3]: 64 min
12 | Cc1cc(C(=O)N[C@@H](Cc2ccc(F)cc2)C(=O)N[C@@H](C[C@@H]2CCCNC2=O)[C@H](C#N)OC(=O)NC2CC2)no1 | 5.89 | 5.29 | > 100000 nM | 
13 | CCOC(=O)/C=C/[C@H](C[C@@H]1CCNC1=O)NC(=O)[C@@H](CC(=O)[C@@H](NC(=O)c1cc(C)on1)C(C)C)Cc1ccc(F)cc1 |  |  |  | Activity [8]: Active
14 | Cc1cc(C(=O)N[C@@H](Cc2ccc(F)cc2)C(=O)N[C@@H](C[C@@H]2CCCNC2=O)[C@H](C#N)OC(=O)NC(C)C)no1 | 7.44 | 6.19 | > 100000 nM | half-life [2]: 31 min; Drug metabolism [9]: Metabolite_Detected; Drug metabolism [10]: Metabolite_Detected; Retention_time [11]: 6.41 min
15 | CCN1C(=N)[C@H]([C@H](C[C@@H]2CCCNC2=O)NC(=O)[C@H](Cc2ccc(F)cc2)NC(=O)c2cc(C)on2)OC1=O | 5.45 | 4.77 | > 100000 nM | 
16 | Cc1cc(C(=O)N[C@@H](Cc2ccc(F)cc2)C(=O)N[C@@H](C[C@@H]2CCCNC2=O)[C@H](C#N)OC(=O)C2CC2)no1 | 6.25 | 5.31 | > 100000 nM | 
17 | CCNC(=O)O[C@H](C#N)[C@H](C[C@@H]1CCCNC1=O)NC(=O)[C@H](Cc1ccc(F)cc1)NC(=O)c1cc(C)on1 | 6.72 | 5.45 | > 100000 nM | 
18 | Cc1cc(C(=O)N[C@@H](Cc2ccc(F)cc2)C(=O)N[C@@H](C[C@@H]2CCCNC2=O)[C@@H](C#N)OC(=O)NC(C)C)no1 | 7.03 | 5.76 | > 100000 nM | 
19 | CCCNC(=O)O[C@@H](C#N)[C@H](C[C@@H]1CCCNC1=O)NC(=O)[C@H](Cc1ccc(F)cc1)NC(=O)c1cc(C)on1 | 7.07 | 6.80 | > 100000 nM | half-life [2]: 12 min; Drug metabolism [9]: Metabolite_Detected; Drug metabolism [10]: Metabolite_Detected
20 | Cc1cc(C(=O)N[C@@H](Cc2ccc(F)cc2)C(=O)N[C@@H](C[C@@H]2CCCNC2=O)[C@@H](C#N)OC(=O)NC2CC2)no1 | 5.21 | 4.89 | > 100000 nM | 
21 | CNC(=O)O[C@H](C#N)[C@H](C[C@@H]1CCCNC1=O)NC(=O)[C@H](Cc1ccc(F)cc1)NC(=O)c1cc(C)on1 | 7.34 | 6.00 | > 100000 nM | 
22 | CCN(C)C(=O)O[C@@H](C#N)[C@H](C[C@@H]1CCCNC1=O)NC(=O)[C@H](Cc1ccc(F)cc1)NC(=O)c1cc(C)on1 |  | < 4.00 | > 100000 nM | half-life [2]: > 120 min; Drug metabolism [9]: Metabolite_Notdetected
23 | Cc1cc(C(=O)N[C@@H](Cc2ccc(F)cc2)C(=O)N[C@@H](C[C@@H]2CCCNC2=O)[C@@H]2OC(=O)N(C(C)C)C2=N)no1 | 7.21 | 6.29 | > 100000 nM | 
24 | CCCCNC(=O)O[C@H](C#N)[C@H](C[C@@H]1CCCNC1=O)NC(=O)[C@H](Cc1ccc(F)cc1)NC(=O)c1cc(C)on1 | 5.32 | 5.07 | > 100000 nM | 
25 | CCN1C(=N)[C@@H]([C@H](C[C@@H]2CCCNC2=O)NC(=O)[C@H](Cc2ccc(F)cc2)NC(=O)c2cc(C)on2)OC1=O | 6.66 | 5.36 | > 100000 nM | 
26 | Cc1cc(C(=O)N[C@@H](Cc2ccc(F)cc2)C(=O)N[C@@H](C[C@@H]2CCCNC2=O)[C@H](C#N)OC(=O)N(C)C)no1 |  | 4.15 | > 100000 nM | 
27 | CCCNC(=O)O[C@H](C#N)[C@H](C[C@@H]1CCCNC1=O)NC(=O)[C@H](Cc1ccc(F)cc1)NC(=O)c1cc(C)on1 | 6.74 | 5.66 | > 100000 nM | 
28 | Cc1cc(C(=O)N[C@@H](Cc2ccc(F)cc2)C(=O)N[C@@H](C[C@@H]2CCCNC2=O)[C@H]2OC(=O)N(C(C)C)C2=N)no1 | 7.48 | 7.00 | > 100000 nM | half-life [1]: > 120 min; half-life [2]: > 120 min; half-life [3]: 76 min; half-life [4]: 74 min; microsomal CLint [5]: 9 µL/min/mg; microsomal CLint [6]: 9 µL/min/mg
29 | Cc1cc(C(=O)N[C@@H](Cc2ccc(F)cc2)C(=O)N[C@@H](C[C@@H]2CCCNC2=O)[C@H]2OC(=O)N(C3CC3)C2=N)no1 | 5.77 | 5.06 | > 100000 nM | 
30 | Cc1cc(C(=O)N[C@@H](Cc2ccc(F)cc2)C(=O)N[C@@H](C[C@@H]2CCCNC2=O)[C@@H]2OC(=O)N(C)C2=N)no1 | 6.68 | 5.99 | > 100000 nM | 
